# Measurements from PubChem BioAssay.
# A number with no mark means an inactive call. Some of the results follow. Activity calls are given as the source filed them.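 Rule for the calls, unless noted: active = current rise at least 3 SD above the untreated control mean in each of two repeat wells; inactive = the rest.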
# Molecular target: Potassium voltage-gated channel subfamily KQT member 1 (Homo sapiens) (UniProt P51787)
# Assay: KCNQ1 potassium channel potentiators, confirmation, FluxOR thallium flux, CHO cells, duplicates (AID 493007;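 active = potentiation averaged over duplicate wells exceeding buffer-only control mean by more than 3 SD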;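 for outcome: cells depolarized by a potassium plus thallium sulfate stimulus after compound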;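 for potentiation: 0% = buffer-only wells and 100% = R-L3 activator control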)
# Conditions: KCNQ1 cell line, FluxOR thallium flux fluorescence, at 10 µM; active compounds read high, % of reference activator effect, buffer zero
# Method in brief: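 Assay system: CHO cells carrying KCNQ1 | Controls: Buffer and R-L3 controls | Schedule: FluxOR dye loading 90 min, compound exposure 20 min, room temperature | Read-out: Baseline-normalized fluorescence change, percent of buffer-to-R-L3 range | Replicates: Each compound tested in duplicate | Technique: Kinetic thallium influx fluorescence with FluxOR dye, 10 s baseline, 110 s post-stimulus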
# Chain of Potassium voltage-gated channel subfamily KQT member 1 (Homo sapiens) (P51787 whole entry, looked up): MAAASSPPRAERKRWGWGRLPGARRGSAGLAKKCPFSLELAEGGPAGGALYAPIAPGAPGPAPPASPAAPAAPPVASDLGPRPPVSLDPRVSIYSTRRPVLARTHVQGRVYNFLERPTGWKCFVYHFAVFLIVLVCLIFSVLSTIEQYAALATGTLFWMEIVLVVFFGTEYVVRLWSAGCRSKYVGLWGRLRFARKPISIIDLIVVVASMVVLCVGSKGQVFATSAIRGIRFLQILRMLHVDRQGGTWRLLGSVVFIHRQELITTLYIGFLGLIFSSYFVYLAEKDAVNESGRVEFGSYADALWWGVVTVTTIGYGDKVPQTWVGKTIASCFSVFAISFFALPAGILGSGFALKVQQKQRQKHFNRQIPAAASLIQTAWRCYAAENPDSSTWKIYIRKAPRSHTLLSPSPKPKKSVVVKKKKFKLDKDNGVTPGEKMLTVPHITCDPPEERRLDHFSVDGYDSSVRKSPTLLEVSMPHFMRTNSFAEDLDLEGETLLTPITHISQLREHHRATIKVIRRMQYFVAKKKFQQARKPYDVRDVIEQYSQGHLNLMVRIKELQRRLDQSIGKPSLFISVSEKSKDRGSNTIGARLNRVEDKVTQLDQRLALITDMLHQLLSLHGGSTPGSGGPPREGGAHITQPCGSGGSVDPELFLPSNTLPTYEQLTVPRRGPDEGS
Compound,potentiation,outcome
Cc1[nH][nH]c(=O)c1C(c1ccc(-c2ccc(Cl)cc2)o1)c1c(C)[nH][nH]c1=O,27.5% (active),–
CCn1c(O)c(N=NC2=NC(=O)CS2)c2cc(C)ccc21,112% (active),–
CCn1c2ccccc2c2cc(NC(=O)CNC)ccc21,–,inactive
CCOC(=O)c1c(NC(=S)NC)sc2c1CCCC2,73% (active),–
Cc1ccc(/C=N/NC(=O)c2cc3ccccc3cc2O)o1,140% (active),–
CC1=C/C(=N\OS(=O)(=O)c2ccccc2)C=CC1=O,–,inactive
CCc1ccc(NC(=O)C(=O)NNC(=O)c2cccs2)cc1,159% (active),–
CS(=O)(=O)c1sc(C(=O)NC(=S)Nc2ccc(OC(F)(F)F)cc2)c2c1C=CCC2,92% (active),–
CCOC(=O)c1sc(=S)n2c1[nH]c(=O)c1ccc(C(=O)OC)cc12,108% (active),–
CCn1c(=S)[nH]c2sc3c(c2c1=O)CCCCC3,258% (active),–
CCn1cc(CN2CCC(C(=O)Nc3cccc(-c4cccc(Cl)c4)c3)CC2)cn1,–,inactive
Oc1c(Cl)cc(Cl)cc1/C=N/c1ncn[nH]1,41.5% (active),–
CCC1(C)Cc2c(sc3[nH]c(=S)n(Cc4ccccc4)c(=O)c23)CO1 (stereo unspecified),190% (active),–
Cc1cccc(NC(=S)NC(=O)c2ccc(Br)o2)c1,72% (active),–

# Molecular target: Potassium voltage-gated channel subfamily KQT member 2 (Rattus norvegicus) (UniProt O88943)
# Assay: rat KCNQ2 channel potentiation, selectivity assay for KCNQ1 potentiator project, KCNQ2-CHO-K1 cells (AID 493009;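 active = mean duplicate potentiation above the buffer control mean plus 5 SD of buffer wells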;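 note: assay conditions were tuned for KCNQ1 rather than KCNQ2 modulators; signal is max minus min fluorescence divided by baseline after thallium stimulus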)
# Conditions: FluxOR thallium flux fluorescence, at 10 µM; active compounds read high, scaled: buffer 0, activator control 100
# Chain of Potassium voltage-gated channel subfamily KQT member 2 (Rattus norvegicus) (O88943 whole entry, looked up): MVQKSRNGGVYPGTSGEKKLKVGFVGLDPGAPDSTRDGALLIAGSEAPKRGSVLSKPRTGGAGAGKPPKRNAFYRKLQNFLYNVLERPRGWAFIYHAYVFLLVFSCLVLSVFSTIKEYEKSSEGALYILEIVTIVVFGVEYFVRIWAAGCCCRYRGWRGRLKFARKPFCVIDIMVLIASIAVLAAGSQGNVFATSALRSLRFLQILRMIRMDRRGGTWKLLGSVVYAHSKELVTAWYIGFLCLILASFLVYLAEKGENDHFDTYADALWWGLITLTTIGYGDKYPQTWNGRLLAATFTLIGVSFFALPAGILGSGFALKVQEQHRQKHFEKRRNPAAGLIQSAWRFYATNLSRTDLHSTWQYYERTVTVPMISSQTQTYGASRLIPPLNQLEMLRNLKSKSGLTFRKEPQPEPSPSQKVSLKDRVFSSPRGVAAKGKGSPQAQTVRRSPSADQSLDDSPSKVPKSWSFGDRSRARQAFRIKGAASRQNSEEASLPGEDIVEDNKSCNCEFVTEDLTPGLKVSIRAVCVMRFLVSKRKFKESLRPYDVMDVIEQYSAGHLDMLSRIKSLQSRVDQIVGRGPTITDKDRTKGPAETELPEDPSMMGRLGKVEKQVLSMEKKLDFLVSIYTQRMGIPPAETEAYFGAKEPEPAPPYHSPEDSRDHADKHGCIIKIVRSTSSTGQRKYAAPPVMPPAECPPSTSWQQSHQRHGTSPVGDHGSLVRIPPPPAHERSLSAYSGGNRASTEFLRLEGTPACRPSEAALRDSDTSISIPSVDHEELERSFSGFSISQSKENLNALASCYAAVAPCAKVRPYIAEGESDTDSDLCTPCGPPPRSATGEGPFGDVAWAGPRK
Compound,outcome,potentiation
Cc1[nH][nH]c(=O)c1C(c1ccc(-c2ccc(Cl)cc2)o1)c1c(C)[nH][nH]c1=O,inactive,–
CCn1c(O)c(N=NC2=NC(=O)CS2)c2cc(C)ccc21,–,310% (active)
CCn1c2ccccc2c2cc(NC(=O)CNC)ccc21,inactive,–
CCOC(=O)c1c(NC(=S)NC)sc2c1CCCC2,–,289% (active)
Cc1ccc(/C=N/NC(=O)c2cc3ccccc3cc2O)o1,–,506% (active)
CC1=C/C(=N\OS(=O)(=O)c2ccccc2)C=CC1=O,inactive,–
CCc1ccc(NC(=O)C(=O)NNC(=O)c2cccs2)cc1,–,421% (active)
CS(=O)(=O)c1sc(C(=O)NC(=S)Nc2ccc(OC(F)(F)F)cc2)c2c1C=CCC2,–,168% (active)
CCOC(=O)c1sc(=S)n2c1[nH]c(=O)c1ccc(C(=O)OC)cc12,–,351% (active)
CCn1c(=S)[nH]c2sc3c(c2c1=O)CCCCC3,–,530% (active)
Oc1c(Cl)cc(Cl)cc1/C=N/c1ncn[nH]1,–,156% (active)
CCC1(C)Cc2c(sc3[nH]c(=S)n(Cc4ccccc4)c(=O)c23)CO1 (stereo unspecified),–,388% (active)
Cc1cccc(NC(=S)NC(=O)c2ccc(Br)o2)c1,–,272% (active)

# Molecular target: Potassium voltage-gated channel subfamily KQT member 1 (Homo sapiens) (UniProt P51787)
# Assay: KCNQ1 channel current potentiators, confirmation, orthogonal assay for KCNQ1 potentiator project, IonWorks patch clamp, KCNQ1-CHO cells (AID 493184);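 for current potentiation: percent change of the same well's current before compound addition so 0% = no change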
# Conditions: automated patch clamp current, at 10 µM; active compounds read high
# Method in brief: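 Material: KCNQ1-expressing CHO cells; doses: 10 µM final, single point; probe or stimulus: voltage step from -90 mV holding to +40 mV, 2,000 ms; signal: automated voltage clamp, amphotericin B perforated patch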
Compound,outcome,current potentiation
Cc1[nH][nH]c(=O)c1C(c1ccc(-c2ccc(Cl)cc2)o1)c1c(C)[nH][nH]c1=O,inactive,–
CCn1c(O)c(N=NC2=NC(=O)CS2)c2cc(C)ccc21,inactive,–
CCn1c2ccccc2c2cc(NC(=O)CNC)ccc21,inactive,–
CCOC(=O)c1c(NC(=S)NC)sc2c1CCCC2,inactive,–
Cc1ccc(/C=N/NC(=O)c2cc3ccccc3cc2O)o1,inactive,–
CC1=C/C(=N\OS(=O)(=O)c2ccccc2)C=CC1=O,inactive,–
CCc1ccc(NC(=O)C(=O)NNC(=O)c2cccs2)cc1,inactive,–
CS(=O)(=O)c1sc(C(=O)NC(=S)Nc2ccc(OC(F)(F)F)cc2)c2c1C=CCC2,inactive,–
CCOC(=O)c1sc(=S)n2c1[nH]c(=O)c1ccc(C(=O)OC)cc12,inactive,–
CCn1c(=S)[nH]c2sc3c(c2c1=O)CCCCC3,inactive,–
CCn1cc(CN2CCC(C(=O)Nc3cccc(-c4cccc(Cl)c4)c3)CC2)cn1,inactive,–
Oc1c(Cl)cc(Cl)cc1/C=N/c1ncn[nH]1,inactive,–
CCC1(C)Cc2c(sc3[nH]c(=S)n(Cc4ccccc4)c(=O)c23)CO1 (stereo unspecified),–,15.1% (active)
Cc1cccc(NC(=S)NC(=O)c2ccc(Br)o2)c1,inactive,–

# Molecular target: Potassium voltage-gated channel subfamily KQT member 1 (Homo sapiens) (UniProt P51787)
# Assay: KCNQ1 potassium channel inhibitors, confirmation, cell-based, Tl flux, duplicate (AID 588353;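 active = primary screen active, with duplicate mean exceeding buffer control mean plus 3 SD of buffer wells, cut at about 28% in these data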;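 note: 0% = buffer control ratio and 100% = XE991 inhibitor control ratio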)
# Conditions: KCNQ1 cell line, FluxOR thallium flux fluorescence; at 10 µM; active compounds read high
# Method in brief: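 Test system: CHO cells stably expressing KCNQ1 potassium channel / Evaluation: percent inhibition of fluorescence change ratio, scaled buffer to XE991 / Technique: FluxOR thallium flux fluorescence, 10 s baseline plus 110 s / Schedule: 90 min dye load, 20 min dark compound exposure, room temperature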
row,Compound,inhibition
1,CC(=O)N(C1=C(Cl)C(=O)c2ccccc2C1=O)c1ccc(C(=O)O)cc1,158% (active)
2,CCc1ccc(-c2nn(-c3ccccc3)cc2CSC(=N)N)cc1,126% (active)
3,S=C(NCc1ccc(Cl)cc1)NC12CC3CC(CC(C3)C1)C2,143% (active)
4,FC(F)(F)c1cccc(NC(=S)Nc2cccc(Cl)c2)c1,112% (active)
5,Cc1ccc2nc(C)c3c(c2c1)N(c1ccccc1)CC3,46% (active)

# Test system: not listed separately
# Assay: thallium flux effects in parental CHO cells, counter-screen for KCNQ1 inhibitor project, cell-based, Tl flux (AID 588366;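 active = mean of duplicate thallium-flux fluorescence ratios in parental host cells more than 5 SD below the buffer control mean, cut at about 0.38 in these data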;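 note: ratio is peak minus minimum fluorescence divided by baseline fluorescence; actives read low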)
# Conditions: parental CHO-K1, FluxOR thallium flux fluorescence ratio; at 10 µM; active compounds read low; zero means no signal rise above baseline
# Method in brief: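 Assay system – untransfected parental CHO-K1 cells · Technique – kinetic Tl+ flux fluorescence with FluxOR dye · Timing – FluxOR dye loading 90 min, compound exposure 20 min, room temperature · Replication – duplicate measurements per compound · Also added – K+/Tl+ depolarizing stimulus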
row,Compound,fluorescence ratio (Tl flux)
1,CC(=O)N(C1=C(Cl)C(=O)c2ccccc2C1=O)c1ccc(C(=O)O)cc1,0.205 (active)
2,CCc1ccc(-c2nn(-c3ccccc3)cc2CSC(=N)N)cc1,0.302 (active)
3,S=C(NCc1ccc(Cl)cc1)NC12CC3CC(CC(C3)C1)C2,0.521
4,FC(F)(F)c1cccc(NC(=S)Nc2cccc(Cl)c2)c1,0.527
5,Cc1ccc2nc(C)c3c(c2c1)N(c1ccccc1)CC3,0.419

# Molecular target: Potassium voltage-gated channel subfamily KQT member 2 (Rattus norvegicus) (UniProt O88943)
# Assay: KCNQ2 channel inhibition, selectivity assay for KCNQ1 inhibitor project, cell-based (AID 651746;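 active = mean percent inhibition of the KCNQ2 thallium signal more than 5 SD above the buffer-only control wells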;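 for inhibition: 0% = buffer control wells and 100% = XE-991 inhibitor control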)
# Conditions: KCNQ2 cells, FluxOR thallium flux fluorescence, at 10 µM; active compounds read high
Compound,inhibition,outcome
CC(=O)N(C1=C(Cl)C(=O)c2ccccc2C1=O)c1ccc(C(=O)O)cc1,124% (active),–
CCc1ccc(-c2nn(-c3ccccc3)cc2CSC(=N)N)cc1,114% (active),–
S=C(NCc1ccc(Cl)cc1)NC12CC3CC(CC(C3)C1)C2,–,inactive
FC(F)(F)c1cccc(NC(=S)Nc2cccc(Cl)c2)c1,–,inactive
Cc1ccc2nc(C)c3c(c2c1)N(c1ccccc1)CC3,83.7% (active),–
